This note sets out measurements from ChEMBL document CHEMBL3286120, “Design and synthesis of novel soluble 2,5-diketopiperazine derivatives as potential anticancer agents” (Eur J Med Chem, 2014).

One may read the IC50 as the concentration that gives 50% inhibition.

Test [1] is described as follows: Cytotoxicity against human BGC823 cells assessed as reduction in cell viability after 72 hrs by CCK8 assay. The class given is functional, cell-based, BGC-823. In a few lines:
(§1)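 Cells kept in RPMI or DMEM with 10% FBS and 1% penicillin/streptomycin at 37 °C in 5% CO2. Seeded at 400-800 cells/well in 384-well plates and exposed to varying compound concentrations, with solution-only control, for 72 h. CCK8 reagent added, then absorbance read at 450 nm. Plinabulin and TSA were positive controls. Mean SD of three experiments.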
For orientation: Tetrazolium assays rely on reduction of a dye to a coloured formazan, in cell work by metabolically active cells.

For test [2], the system named is A549. In words: Cytotoxicity against human A549 cells assessed as reduction in cell viability after 72 hrs by CCK8 assay. The test is classed as functional, cell-based. In outline:
as §1

Test [3] concerns MCF7. In words: Cytotoxicity against human MCF7 cells assessed as reduction in cell viability after 72 hrs by CCK8 assay. The class given is functional, cell-based. In a few lines: as §1
The nature of test [4]: Cytotoxicity against human HuH7 cells assessed as reduction in cell viability after 72 hrs by CCK8 assay. The class given is functional, cell-based, Huh-7. In outline:
as §1

In test [5] the test system is HeLa. In words: Cytotoxicity against human HeLa cells assessed as reduction in cell viability after 72 hrs by CCK8 assay. The class given is functional, cell-based. In outline: as §1
In test [6] the test system is U-937. In words: Cytotoxicity against human U937 cells assessed as reduction in cell viability after 72 hrs by CCK8 assay. The class given is functional, cell-based. In outline:
as §1

The test system of test [7] is K562. Put plainly: Cytotoxicity against human K562 cells assessed as reduction in cell viability after 72 hrs by CCK8 assay. The class given is functional, cell-based. In outline: as §1
In test [8] the test system is NCI-H1975. Put plainly: Cytotoxicity against human NCI-H1975 cells assessed as reduction in cell viability after 72 hrs by CCK8 assay. The test is classed as functional, cell-based. In a few lines: as §1
Test [9] deals with HL-60. In words: Cytotoxicity against human HL60 cells assessed as reduction in cell viability after 72 hrs by CCK8 assay. The test is classed as functional, cell-based. In outline:
as §1

Test [10] relates to MOLT-4. Put plainly: Cytotoxicity against human MOLT4 cells assessed as reduction in cell viability after 72 hrs by CCK8 assay. The test is classed as functional, cell-based. In outline: as §1
The mark [11] stands for this setting: Homo sapiens, BGC-823, 72 h, read-out: IC50.
Setting [12] is: Homo sapiens, A549, 72 h, read-out: IC50.
Where [13] appears, read: Homo sapiens, MCF7, 72 h, read-out: IC50.
[14] abbreviates: Homo sapiens, MOLT-4, 72 h, read-out: IC50.
[15] abbreviates: Homo sapiens, Huh-7, 72 h, read-out: IC50.
The mark [16] stands for this setting: Homo sapiens, HeLa, 72 h, read-out: IC50.
[17] abbreviates: Homo sapiens, U-937, 72 h, read-out: IC50.
The mark [18] stands for this setting: Homo sapiens, K562, 72 h, read-out: IC50.
[19] abbreviates: Homo sapiens, NCI-H1975, 72 h, read-out: IC50.
Setting [20] is: Homo sapiens, HL-60, 72 h, read-out: IC50.

`COc1ccccc1/C=c1/[nH]c(=O)/c(=C\c2ccccc2OC)[nH]c1=O`: the concentration for half-maximal inhibition (IC50) entry in test [1] (bgc-823), in [2] (a549), in [3] (mcf7), in test [4] (huh-7), in test [5] (hela) and in test [6] (u-937) was “Not Active” throughout. Besides, the IC50 entry in test [7] (k562), in test [8] (nci-h1975) and in test [9] (hl-60) was “Not Active” in each case.
Regarding `C=CCn1c(=O)/c(=C\c2ccc(Cl)c(Cl)c2)[nH]c(=O)/c1=C\c1ccccc1`, the IC50 result in test [1] (bgc-823), in test [2] (a549), in [3] (mcf7), in test [10] (molt-4), in test [4] (huh-7) and in test [5] (hela) was “Not Active” each time. Further, the IC50 entry in test [6] (u-937), in test [7] (k562), in test [8] (nci-h1975) and in test [9] (hl-60) was “Not Active” in each case.
As for `C=CCn1c(=O)/c(=C\c2cccc(Cl)c2)[nH]c(=O)/c1=C\c1ccccc1OC`, the IC50 in [1] (setting [11]) came to 4.6 µM; in test [2] (setting [12]), 5.2 µM; in [3] (setting [13]), 5.2 µM; in test [10] (setting [14]), 4.9 µM; in test [4] (setting [15]), 8.9 µM; in [5] (setting [16]), 5.5 µM. In addition, the concentration for half-maximal inhibition (IC50) in test [6] (setting [17]) turned out to be 1.2 µM; in test [7] (setting [18]), 2.7 µM; in test [8] (setting [19]), 5.1 µM; in [9] (setting [20]), 4.5 µM.
`C=CCn1c(=O)/c(=C\c2cccc(F)c2)[nH]c(=O)/c1=C\c1ccccc1OC`: the IC50 in test [1] (setting [11]) worked out at 5.6 µM; in test [2] (setting [12]), 19.7 µM; in test [3] (setting [13]), 13.7 µM; in test [10] (setting [14]), 6.5 µM; in test [4] (setting [15]) it was 27.2 µM; in test [5] (setting [16]), 9.1 µM. Also, the half-inhibitory concentration (IC50) turned out to be 2.5 µM in [6] (setting [17]), 4.1 µM in test [7] (setting [18]), 25.6 µM in test [8] (setting [19]) and 8.89 µM in test [9] (setting [20]).
Turning to `C=CCn1c(=O)/c(=C\c2cccc(C)c2)[nH]c(=O)/c1=C\c1ccccc1OC`, the IC50 amounted to 20.4 µM in test [1] (setting [11]); 22.7 µM in test [2] (setting [12]); 20.7 µM in [3] (setting [13]); 16 µM in test [10] (setting [14]); 21.4 µM in test [4] (setting [15]); 19.3 µM in [5] (setting [16]). Further, the IC50 came to 5.1 µM in test [6] (setting [17]), 8.8 µM in test [7] (setting [18]), 32.8 µM in [8] (setting [19]) and 16.7 µM in test [9] (setting [20]).
As to `C=CCn1c(=O)/c(=C\c2ccccc2Cl)[nH]c(=O)/c1=C\c1ccccc1OC`, the concentration for half-maximal inhibition (IC50) in test [1] (setting [11]) amounted to 4.6 µM; in [2] (setting [12]) it was 5.3 µM; in [3] (setting [13]), 4.7 µM; in test [10] (setting [14]), 4.4 µM; in test [4] (setting [15]), 6.4 µM; in test [5] (setting [16]), 5.1 µM. Further, the half-maximal inhibitory concentration (IC50) amounted to 0.7 µM in test [6] (setting [17]), 2.5 µM in test [7] (setting [18]), 9.2 µM in [8] (setting [19]) and 4.2 µM in [9] (setting [20]).
For `C=CCn1c(=O)/c(=C\c2ccccc2F)[nH]c(=O)/c1=C\c1ccccc1OC`, the IC50 was 18.9 µM in test [1] (setting [11]); “Not Active” in test [2] (a549); 23 µM in test [3] (setting [13]); 20 µM in test [10] (setting [14]); 31.3 µM in [4] (setting [15]); 45 µM in test [5] (setting [16]). Besides, the concentration for half-maximal inhibition (IC50) in test [6] (setting [17]) worked out at 5.5 µM; in [7] (setting [18]), 5.6 µM; in test [8] (setting [19]) it was 25.1 µM; in test [9] (setting [20]), 18.5 µM.
Turning to `C=CCn1c(=O)/c(=C\c2ccccc2C(F)(F)F)[nH]c(=O)/c1=C\c1ccccc1OC`, the half-maximal inhibitory concentration (IC50) in test [1] (setting [11]) was determined as 5.1 µM; in [2] (setting [12]), 7 µM; in test [3] (setting [13]), 6.5 µM; in test [10] (setting [14]), 4.4 µM; in test [4] (setting [15]), 9.5 µM; in test [5] (setting [16]), 4.6 µM. In addition, the IC50 in [6] (setting [17]) is 1.5 µM; in test [7] (setting [18]), 2.7 µM; in test [8] (setting [19]) it was 14.5 µM; in [9] (setting [20]) it was 4.6 µM.
Consider `C=CCn1c(=O)/c(=C\c2ccccc2OC)[nH]c(=O)/c1=C\c1ccccc1OC`, for which the IC50 turned out to be 13.4 µM in [1] (setting [11]); 22.4 µM in test [2] (setting [12]); 41.1 µM in [3] (setting [13]); 13.1 µM in [10] (setting [14]); 21.2 µM in [4] (setting [15]); 6.9 µM in [5] (setting [16]). For the same compound, the IC50 worked out at 5.1 µM in test [6] (setting [17]), 7.4 µM in [7] (setting [18]), 21.5 µM in [8] (setting [19]) and 15.7 µM in test [9] (setting [20]).
For the compound `C=CCn1c(=O)/c(=C\c2cc(F)ccc2C)[nH]c(=O)/c1=C\c1ccccc1OC`, the half-inhibitory concentration (IC50) in [1] (setting [11]) came out at 1.6 µM; in test [2] (setting [12]), 4.9 µM; in [3] (setting [13]), 3.1 µM; in test [10] (setting [14]), 3.8 µM; in [4] (setting [15]) it was 5.6 µM; in [5] (setting [16]) it was 2.9 µM. Besides, the IC50 in [6] (setting [17]) was 1 µM; in [7] (setting [18]) it was 1.8 µM; in test [8] (setting [19]), 7.3 µM; in test [9] (setting [20]), 2.6 µM.
Take `COc1ccccc1/C=c1/[nH]c(=O)/c(=C\c2ccccc2OC)n(C)c1=O`: the 50% inhibitory concentration (IC50) entry in test [1] (bgc-823) is “Not Active”; in test [2] (setting [12]), 7 µM; in test [3] (setting [13]) it was 9 µM; in test [4] (huh-7) it was “Not Active”; in [5] (hela), “Not Active”; in test [6] (setting [17]), 1.5 µM. Further, the concentration for half-maximal inhibition (IC50) was determined as 2.2 µM in test [7] (setting [18]), 16.9 µM in test [8] (setting [19]) and 16.2 µM in test [9] (setting [20]).
Turning to `COc1ccccc1/C=c1\c(=O)[nH]/c(=C/c2ccccc2Cl)c(=O)n1C`, the half-maximal inhibitory concentration (IC50) in test [1] (setting [11]) was 0.3 µM; in [2] (setting [12]), 0.3 µM; in test [3] (setting [13]) it was 0.2 µM; in test [4] (setting [15]) it was 0.3 µM; in [5] (setting [16]), 0.3 µM; in test [6] (setting [17]) it was 0.1 µM. Moreover, the IC50 in [7] (setting [18]) worked out at 0.11 µM; in test [8] (setting [19]), 0.2 µM; in test [9] (setting [20]), 0.2 µM.
Consider `COc1ccccc1/C=c1\c(=O)[nH]/c(=C/c2cccc(Cl)c2Cl)c(=O)n1C`, for which the half-maximal inhibitory concentration (IC50) is 0.3 µM in test [1] (setting [11]); 0.2 µM in [2] (setting [12]); 0.2 µM in test [3] (setting [13]); 0.3 µM in test [4] (setting [15]); 0.2 µM in [5] (setting [16]); 0.1 µM in [6] (setting [17]). Also, the IC50 in test [7] (setting [18]) came to 0.11 µM; in [8] (setting [19]), 0.3 µM; in test [9] (setting [20]), 0.2 µM.
Turning to `COc1ccccc1/C=c1/[nH]c(=O)/c(=C\c2cccc(Cl)c2Cl)[nH]c1=O`, the half-inhibitory concentration (IC50) result in test [1] (bgc-823), in test [2] (a549), in test [3] (mcf7), in test [4] (huh-7), in [5] (hela) and in test [6] (u-937) was “Not Active” throughout. In addition, the half-maximal inhibitory concentration (IC50) result in test [7] (k562), in test [8] (nci-h1975) and in test [9] (hl-60) was “Not Active” throughout.
For the compound `CC(C)(C)c1[nH]cnc1/C=c1\[nH]c(=O)/c(=C/c2ccccc2)[nH]c1=O` [PLINABULIN], the IC50 stood at 0.009 µM in test [1] (setting [11]); 0.01 µM in test [2] (setting [12]); 0.01 µM in [3] (setting [13]); 0.031 µM in test [4] (setting [15]); 0.01 µM in [5] (setting [16]); 0.006 µM in test [6] (setting [17]). The 50% inhibitory concentration (IC50) is 0.008 µM in test [7] (setting [18]), 0.011 µM in [8] (setting [19]) and 0.01 µM in [9] (setting [20]).
